Measurements reported in article PMC9061760 (RSC Advances, 2019).
Several values for one entry are separate records, joined by “and”; a condition that tells them apart may be missing. Equal values may be shown once.

Columns and labels:
[1] = Steady state UV/Vis absorption; type: physicochemical; conditions: for ε 355 (extinction coefficient): 355 nm
[2] = Laser flash photolysis; type: physicochemical; conditions: excitation 355 nm, 30 mJ, 0.4 mM in 5× PBS buffer, pH 7
Summary of the method: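 Transient absorption after a single 355 nm pulse (third harmonic) from a Nd:YAG laser at 30 mJ pulse energy. Test compound at 0.4 mM in 5× PBS buffer, pH 7, in a 1 cm × 1 cm cuvette. The kinetic trace of the transient species, assigned to the nitronate, was followed over time to obtain its decay.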

ε 355 (extinction coefficient) [1] | λmax (additional absorption band) [1] | extinction coefficient at λmax ([1]; at 365 nm) | Structure (SMILES) | time constant of nitronate decay observed at 430 nm [2]
430 M⁻¹ cm⁻¹ | – | – | N[C@@H](CC(=O)O)C(=O)OC(C(=O)O)c1ccccc1[N+](=O)[O-].O=C(O)C(F)(F)F (mixture of isomers) [1a, α-carboxynitrobenzyl L-aspartate] | –
4060 M⁻¹ cm⁻¹ | 365 nm | ~ 4000 M^−1 cm^−1 | N[C@@H](CC(=O)O)C(=O)OC(C(=O)O)c1cc2c(cc1[N+](=O)[O-])OCO2.O=C(O)C(F)(F)F (stereo partly drawn) [1b, α-carboxynitropiperonyl L-aspartate] | 0.87 ms and 0.87 ± 0.04 ms
